From ChEMBL document CHEMBL4330063, “New naphthopyran analogues of LY290181 as potential tumor vascular-disrupting agents” (Eur J Med Chem, 2019)
The source made the active and inactive calls. No cut-off for these calls is given here.

Assays:
518A2 [1] = test: Antiproliferative activity against human 518A2 cells after 72 hrs by MTT assay; type: functional, cell-based; settings: for IC50: 518A2, 72 h
Outline: (§1)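 MTT read-out after 72 h of continuous exposure. Viability is expressed as percentage of viable cells relative to untreated controls. IC50 comes from dose-response curves. Values are means±SD of four independent experiments (two for some entries). DMSO was below 1%, with vehicle controls at equal DMSO. Precipitation was excluded spectrometrically and microscopically.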

HT-29 [2] = test: Antiproliferative activity against human HT-29 cells after 72 hrs by MTT assay; type: functional, cell-based; settings: HT-29, 72 h; outline: as §1
A2780 = test: Antiproliferative activity against human A2780 cells after 72 hrs by SRB assay; type: functional, cell-based; settings: A2780, 72 h
Outline: (§2)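 Ovarian A2780 and cisplatin-resistant A2780cis cells were exposed for 72 h and stained with SRB. IC50 comes from dose-response curves, as means±SD of three independent experiments. Final DMSO was below 1%, with matched vehicle controls.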

[3] = Antiproliferative activity against human A2780cis cells after 72 hrs by SRB assay; type: functional, cell-based; outline: as §2
DLD-1 = test: Antiproliferative activity against human DLD1 cells after 72 hrs by MTT assay; type: functional, cell-based; settings: DLD-1, 72 h; outline: as §1
EA.hy 926 [4] = test: Antiproliferative activity against human EAhy926 cells after 72 hrs by MTT assay; type: functional, cell-based; settings: EA.hy 926, 72 h; outline: as §1
PANC-1 = test: Antiproliferative activity against human PANC1 cells after 72 hrs by MTT assay; type: functional, cell-based; settings: PANC-1, 72 h; outline: as §1
HCT-116 = test: Antiproliferative activity against human HCT116 cells after 72 hrs by MTT assay; type: functional, cell-based; settings: HCT-116, 72 h; outline: as §1
[5] = Antiproliferative activity against human KB-V1/Vbl cells after 72 hrs by MTT assay; type: functional, cell-based; outline: as §1
[6] = Antiproliferative activity against human MCF7/Topo cells after 72 hrs by MTT assay; type: functional, cell-based; outline: as §1
EA.hy 926 [7] = test: Antiangiogenic activity against human EAhy926 cells assessed as inhibition of tube formation on matrigel at 100 nM after 24 hrs by light microscopic analysis; type: functional, cell-based
Outline: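 Ea.Hy926 endothelial hybrid cells were seeded on matrigel with compound and examined for tubular/cord-like network formation versus untreated controls. Viability under the same conditions was checked in parallel by MTT to exclude cytotoxic effects.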

EA.hy 926 [8] = test: Cytotoxicity against human EAhy926 cells at 100 nM after 24 hrs by MTT assay relative to control; type: cell-based; settings: ea.hy 926, 24 h, 0.1 µM
HT-29 [9] = test: Cell cycle arrest in human HT-29 cells assessed as accumulation of cells at sub G1 phase at 100 nM after 24 hrs by propidium iodide staining-based flow cytometric analysis (reference value: 1.2 +/- 0.3%); type: functional
HT-29 [10] = test: Cell cycle arrest in human HT-29 cells assessed as accumulation of cells at sub G1 phase at 250 nM after 24 hrs by propidium iodide staining-based flow cytometric analysis (reference value: 1.2 +/- 0.3%); type: functional
HT-29 [11] = test: Cell cycle arrest in human HT-29 cells assessed as accumulation of cells at sub G1 phase at 350 nM after 24 hrs by propidium iodide staining-based flow cytometric analysis (reference value: 1.2 +/- 0.3%); type: functional
HT-29 [12] = test: Cell cycle arrest in human HT-29 cells assessed as accumulation of cells at G1 phase at 100 nM after 24 hrs by propidium iodide staining-based flow cytometric analysis (reference value: 75.1 +/- 1.1%); type: functional
HT-29 [13] = test: Cell cycle arrest in human HT-29 cells assessed as accumulation of cells at G1 phase at 250 nM after 24 hrs by propidium iodide staining-based flow cytometric analysis (reference value: 75.1 +/- 1.1%); type: functional
HT-29 [14] = test: Cell cycle arrest in human HT-29 cells assessed as accumulation of cells at G1 phase at 350 nM after 24 hrs by propidium iodide staining-based flow cytometric analysis (reference value: 75.1 +/- 1.1%); type: functional
HT-29 [15] = test: Cell cycle arrest in human HT-29 cells assessed as accumulation of cells at S phase at 100 nM after 24 hrs by propidium iodide staining-based flow cytometric analysis (reference value: 12.3 +/- 0.4%); type: functional
HT-29 [16] = test: Cell cycle arrest in human HT-29 cells assessed as accumulation of cells at S phase at 250 nM after 24 hrs by propidium iodide staining-based flow cytometric analysis (reference value: 12.3 +/- 0.4%); type: functional
HT-29 [17] = test: Cell cycle arrest in human HT-29 cells assessed as accumulation of cells at S phase at 350 nM after 24 hrs by propidium iodide staining-based flow cytometric analysis (reference value: 12.3 +/- 0.4%); type: functional
HT-29 [18] = test: Cell cycle arrest in human HT-29 cells assessed as accumulation of cells at G2/M phase at 100 nM after 24 hrs by propidium iodide staining-based flow cytometric analysis (reference value: 11.4 +/- 1.4%); type: functional
HT-29 [19] = test: Cell cycle arrest in human HT-29 cells assessed as accumulation of cells at G2/M phase at 250 nM after 24 hrs by propidium iodide staining-based flow cytometric analysis (reference value: 11.4 +/- 1.4%); type: functional
HT-29 [20] = test: Cell cycle arrest in human HT-29 cells assessed as accumulation of cells at G2/M phase at 350 nM after 24 hrs by propidium iodide staining-based flow cytometric analysis (reference value: 11.4 +/- 1.4%); type: functional
518A2 [21] = test: Induction of apoptosis in human 518A2 cells at 100 nM after 24 hrs by TUNEL assay relative to control; type: functional
Tubulin (Homo sapiens) = Tubulin (Homo sapiens) (UniProt P68371+Q9H4B7+P0DPH7+P68366+Q13509+Q71U36+P04350+Q3ZCM7+P07437+P68363+Q9BQE3+Q6PEY2+Q13885+Q9BVA1+Q9BUF5); test: Induction of microtubule disruption in human 518A2 cells at 100 nM after 3 hrs by DAPI staining-based fluorescence microscopic analysis; type: cell-based
Outline: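 Microtubule organization in 518A2 melanoma cells was checked by tubulin immunofluorescence staining after 3 h exposure to 100 nM, with DAPI as the nuclear counterstain. Images come from two independent experiments.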

Tubulin = Tubulin (Sus scrofa, UniProt P02554+P02550); test: Inhibition of porcine brain tubulin polymerization after 2 hrs
518A2 [22] = test: Effect on F-actin in human 518A2 cells assessed as thick stress fibers formation at 100 nM after 3 hrs by DAPI staining-based fluorescence microscopic analysis; type: cell-based
Outline: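 518A2 melanoma cells were treated with 100 nM for 3 h. Filamentous actin was fluorescence-labelled, nuclei were counterstained with DAPI, and the cells were imaged by fluorescence microscopy. Images come from two independent experiments.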

518A2 [23] = test: Antimigratory activity against human 518A2 cells at 50 nM after 48 hrs by wound healing assay; type: functional, cell-based
518A2 [24] = test: Induction of apoptosis in human 518A2 cells assessed as caspase-9 activity at 5 uM after 3.5 hrs by Caspase-Glo luminescence assay (reference value: 100 +/- 1.2%); type: functional
518A2 [25] = test: Induction of apoptosis in human 518A2 cells assessed as accumulation at subG1 phase; type: functional, cell-based
518A2 [26] = test: Induction of cell cycle arrest in human 518A2 cells; type: functional, cell-based
HT-29 [27] = test: Cell cycle arrest in human HT-29 cells assessed as accumulation of cells at G2/M phase after 24 hrs by propidium iodide staining-based flow cytometric analysis; type: functional

SMILES	Activity (518A2 [1])	IC50 (518A2 [1])	IC50 (HT-29 [2])	IC50 (A2780)	IC50 [3]	IC50 (DLD-1)	IC50 (EA.hy 926 [4])	IC50 (PANC-1)	IC50 (HCT-116)	IC50 [5]	IC50 [6]	Activity (EA.hy 926 [7])	Activity (EA.hy 926 [8])	Activity (HT-29 [9])	Activity (HT-29 [10])	Activity (HT-29 [11])	Activity (HT-29 [12])	Activity (HT-29 [13])	Activity (HT-29 [14])	Activity (HT-29 [15])	other results
N#CC1=C(N)Oc2c(ccc3ccccc23)C1c1cc(F)cc(F)c1 (stereo not drawn)	Dose-dependent effect	26.4 nM	176 nM	17 nM	20.3 nM	32.3 nM	31.5 nM	19.5 nM	47 nM	25.8 nM	20.1 nM	Active	> 68%	7.1%	11.3%	13.4%	40.3%	35.9%	30.8%	20.7%	Activity (HT-29 [16]): 19.2%; Activity (HT-29 [17]): 12.3%; Activity (HT-29 [18]): 31.8%; Activity (HT-29 [19]): 33.6%; Activity (HT-29 [20]): 43.5%; Activity (518A2 [21]): 67.5%; Activity (Tubulin (Homo sapiens)): Active; I50 (Tubulin): 9.6 µM; Activity (518A2 [22]): Active; Activity (518A2 [23]): Active; Activity (518A2 [24]): 133%; Activity (518A2 [25]): Active; Activity (518A2 [26]): inactive; Activity (HT-29 [27]): Dose-dependent effect
N#CC1=C(N)Oc2c(ccc3ccccc23)C1c1cccc([N+](=O)[O-])c1 (stereo not drawn)	Dose-dependent effect	35.9 nM	46.9 nM	18.7 nM	26 nM	33.7 nM	35.6 nM	12.5 nM	44.3 nM	22.6 nM	11.8 nM	Active	> 68%	6.1%	13%	12.2%	49.3%	51.7%	39.8%	26.2%	Activity (HT-29 [16]): 22.4%; Activity (HT-29 [17]): 24.1%; Activity (HT-29 [18]): 18.4%; Activity (HT-29 [19]): 12.9%; Activity (HT-29 [20]): 23.9%; Activity (518A2 [21]): 61.4%; Activity (Tubulin (Homo sapiens)): Active; I50 (Tubulin): 7.1 µM; Activity (518A2 [22]): Active; Activity (518A2 [23]): Active; Activity (518A2 [24]): 114.7%; Activity (518A2 [25]): Active; Activity (518A2 [26]): inactive; Activity (HT-29 [27]): Dose-dependent effect
